This is an account of results in ChEMBL document CHEMBL1139169, “Design, synthesis, and antiviral properties of 4'-substituted ribonucleosides as inhibitors of hepatitis C virus replication: the discovery of R1479” (Bioorg Med Chem Lett, 2007).

Data set [1] in a line: Cytotoxicity against human 2209-23 cells at 20 uM. It counts as cell-based. Conditions: 2209-23, 20 µM.
In data set [2] the test system is Hepatitis C virus. Kind of data set: Antiviral activity against HCV 1b replicon in human 2209-23 cells assessed as inhibition of viral replication at 20 uM. The data set is classed as functional, Hepacivirus hominis. Particulars: genotype 1b. In outline:
(§1)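 Huh-7 replicon cell line 2209-23. Compounds were tested at a single fixed concentration and scored as percent inhibition of replicon replication, or titrated to give the IC50, the concentration producing a 50% reduction in replicon replication.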
Background: A replicon is a self-replicating genome or part of one, used to study replication in cells.

Data set [3] has as its system Hepatitis C virus. Kind of data set: Inhibition of HCV 1b BK NS5B570 RNA polymerase. Details: species or system Hepatitis C virus subtype 1b. In outline: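 NS5B570-BK polymerase activity was read as incorporation of radiolabeled nucleoside monophosphate into acid-insoluble RNA products, with HCV cIRES RNA as template.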
Data set [4] in a line: Cytotoxicity against human 2209-23 cells at 100 uM. The data set is classed as cell-based. Particulars: 2209-23, 100 µM.
Data set [5] deals with Hepatitis C virus. Kind of data set: Antiviral activity against HCV 1b replicon in human 2209-23 cells assessed as inhibition of viral replication at 100 uM. The data set is classed as functional, Hepacivirus hominis. Conditions: genotype 1b.
A short description of data set [6]: Cytostatic activity against human 2209-23 cells. Particulars: read-out: CT50 (the source's name). The data set is classed as ADME, cell-based. In outline: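 Replicon cells were tested for proliferation by measuring incorporation of tritiated thymidine into cellular DNA with a scintillation proximity assay (SPA). CT50 was taken as the cytostatic concentration.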

For data set [7], the system named is Hepatitis C virus. Kind of data set: Antiviral activity against HCV 1b replicon in human 2209-23 cells. It counts as functional, organism-based, Hepacivirus hominis. Conditions: genotype 1b. An outline of the steps:
as §1

Data set [8] is described as follows: Cytotoxicity against human 2209-23 cells. The data set is classed as cell-based.

Structures are written as SMILES.

For orientation: inhibition means the relative decrease from the control value, in per cent. One may read the IC50 as the concentration needed to halve the response being measured. Read a low IC50 as inhibition by little substance. As for `[N-]=[N+]=N[C@]1(CO)O[C@@H](n2ccc(=O)[nH]c2=O)[C@H](O)[C@@H]1O`, the Activity in data set [1] is recorded as 17%. The inhibition at 20 µM with Hepatitis C virus [2] turned out to be 13%. Further, the IC50 with Hepatitis C virus [3] came to 300 nM.
In data set [4], `CC[C@]1(CO)O[C@@H](n2ccc(N)nc2=O)[C@H](O)[C@@H]1O` returned an Activity of 20%. Also, the inhibition at 100 µM in the data set on Hepatitis C virus [5] was found to be 20%.
In turn, `O=c1ccn([C@@H]2OC(CO)(CO)[C@@H](O)[C@H]2O)c(=O)[nH]1` displayed an Activity in data set [1] of 0%. Further, the inhibition at 20 µM with Hepatitis C virus [2] turned out to be 1%.
Compound `CC#C[C@]1(CO)O[C@@H](n2ccc(=O)[nH]c2=O)[C@H](O)[C@@H]1O` had an Activity in data set [4] of 19%. Also, in the data set on Hepatitis C virus [5], the inhibition at 100 µM came out at 76%.
Compound `CC#C[C@]1(CO)O[C@@H](n2ccc(N)nc2=O)[C@H](O)[C@@H]1O` registered an Activity in data set [1] of 0%. Also, the inhibition at 20 µM with Hepatitis C virus [2] is 11%.
As for `C=C[C@]1(CO)O[C@@H](n2ccc(=O)[nH]c2=O)[C@H](O)[C@@H]1O`, in data set [1], the Activity stood at 0%. For the same compound, in the data set on Hepatitis C virus [5], the inhibition at 100 µM came to 50%.
The like results for `C=C[C@]1(CO)O[C@@H](n2ccc(N)nc2=O)[C@H](O)[C@@H]1O` were, in that order, 0% and 53%.
Compound `N#C[C@]1(CO)O[C@@H](n2ccc(=O)[nH]c2=O)[C@H](O)[C@@H]1O` showed an Activity in data set [1] of 0%. Besides, the inhibition at 20 µM with Hepatitis C virus [2] was found to be 0%.
As for `N#C[C@]1(CO)O[C@@H](n2ccc(N)nc2=O)[C@H](O)[C@@H]1O`, in data set [1], the Activity turned out to be 100%. In the data set on Hepatitis C virus [2], the inhibition at 20 µM was found to be 99%.
The like results for `C#C[C@]1(CO)O[C@@H](n2ccc(=O)[nH]c2=O)[C@H](O)[C@@H]1O` were, in that order, 0% and 0%.
The term CC50 denotes the concentration that lowers cell viability or growth by half. A low value points to harm at low concentration. On to `Nc1ccn([C@@H]2O[C@H](CO)[C@@H](O)[C@H]2F)c(=O)n1`, for which the GI50 in data set [6] stood at 0.8 µM. Also, in the data set with Hepatitis C virus [7], the IC50 worked out at 580 nM. Moreover, the half-maximal cytotoxic concentration (CC50) in data set [8] is above 100 µM.
Compound `CCO[C@]1(CO)O[C@@H](n2ccc(N)nc2=O)[C@H](O)[C@@H]1O` displayed an Activity in data set [1] of 0%. Further, the inhibition at 20 µM in the data set on Hepatitis C virus [2] came to 11%.
The like results for `Nc1ccn([C@@H]2OC(CO)(CO)[C@@H](O)[C@H]2O)c(=O)n1` were, in that order, 2% and 13%.
Compound `C=CC[C@]1(CO)O[C@@H](n2ccc(=O)[nH]c2=O)[C@H](O)[C@@H]1O` came in with an IC50 in the data set on Hepatitis C virus [7] of 22000 nM. The compound also showed a 50% cytotoxic concentration (CC50) in data set [8] of 39 µM.
`C=CC[C@]1(CO)O[C@@H](n2ccc(N)nc2=O)[C@H](O)[C@@H]1O` had an Activity in data set [1] of 0%. The inhibition at 20 µM in the data set on Hepatitis C virus [2] stood at 0%.
For the compound `C[C@@]1(O)[C@H](O)[C@@H](CO)O[C@H]1n1ccc(N)nc1=O`, the GI50 in data set [6] is above 100 µM. The compound further had an IC50 in the data set with Hepatitis C virus [7] of 1230 nM. Also, the CC50 in data set [8] is above 33 µM.
As for `C#C[C@]1(CO)O[C@@H](n2ccc(N)nc2=O)[C@H](O)[C@@H]1O`, the Activity in data set [1] came out at 0%. Moreover, the inhibition at 20 µM in the data set with Hepatitis C virus [2] is 3%. This compound also came in with an IC50 in the data set with Hepatitis C virus [3] of 2700 nM.
Turning to `[N-]=[N+]=N[C@]1(CO)O[C@@H](n2ccc(N)nc2=O)[C@H](O)[C@@H]1O` [4'-AZIDOCYTIDINE], in data set [6], the GI50 is above 100 µM. Moreover, the Activity in data set [1] turned out to be 13%. The inhibition at 20 µM in the data set on Hepatitis C virus [2] turned out to be 97%. Also, the IC50 was determined as 290 nM in the data set on Hepatitis C virus [3] and 1280 nM with Hepatitis C virus [7]. The compound further had a CC50 in data set [8] above 2000 µM.
